Experiment [1] deals with A549 lysates (CatL/CatB activity). Briefly: Protease activity in A549 cell lysates using Z-Phe-Arg-AMC. Type of experiment: biochemical, human. The conditions noted are these: for inhibition of Z-Phe-Arg-AMC cleaving activity in A549 cell extracts: 20 μM; for inactivation of CatL in A549 lysates: 10 μM. Put shortly:
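A549 cells lysed by sonication in 50 mM MES pH 6.0 with 100 μM AEBSF, 1 μM pepstatin A, 1 mM EDTA and 1 mM DTT; protein measured by BCA. Equal volume of 50 μM Z-Phe-Arg-AMC then added; activity normalised to 0.2% DMSO wells.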

Experiment [2] has as its target VeroE6 lysates (CatL activity) (Chlorocebus aethiops, UniProt Q9GKL8). Briefly: Protease activity in VeroE6 cell lysates using Z-Phe-Arg-AMC. The experiment is classed as biochemical, monkey. The conditions noted are these: for inhibition of Z-Phe-Arg-AMC cleaving activity in VeroE6 lysates: 20 μM; for inactivation of CatL in VeroE6 lysates: 10 μM.
In experiment [3] the target is T1, human CatL (Homo sapiens, UniProt P07711). Briefly: kinact/KI^app determination, recombinant human CatL. The experiment is classed as biochemical. The conditions noted are these: for selectivity for CatL over CatB (kinact/KI^app): human CatL vs human CatB; for kinact/KI: read-out: kinact/KI^app. Put shortly:
(§1)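 Test compound 555.56–0.01 nM, quadruplicate wells. Product formation rates taken at 6 min intervals over 1 h, normalised to DMSO controls. kobs from inactivation curves; kinact and KIapp by nonlinear regression of kobs = kinact[I]/(KIapp+[I]); ratio then calculated.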

In experiment [4] the target is Recombinant human TMPRSS2 (Homo sapiens, UniProt O15393). Briefly: TMPRSS2 protease activity assay. Type of experiment: biochemical. Particulars: up to 50 μM (final concentration).
A further experiment has as its target SARS-CoV-2 PLpro (Severe acute respiratory syndrome coronavirus 2, UniProt P0DTD1). As to the kind of experiment: Single-concentration protease screen against SARS-CoV-2 PLpro. Type of experiment: biochemical. The conditions noted are these: 10 μM.
Another experiment deals with Recombinant human furin (Homo sapiens, UniProt P09958). Type of experiment: biochemical. The conditions noted are these: up to 50 μM (final concentration).
The subject of experiment [5] is SARS-CoV-2. The experiment is classed as cell-based. The conditions noted are these: 24 h.
Experiment [6] relates to SARS-CoV-2. The experiment is classed as cell-based. The conditions noted are these: MRC-5/ACE2/TMPRSS2 cells.
The target of a further experiment is SARS-CoV-2 Mpro (Severe acute respiratory syndrome coronavirus 2, UniProt P0DTD1). As to the kind of experiment: Single-concentration protease screen against SARS-CoV-2 Mpro. Type of experiment: biochemical. The conditions noted are these: 10 μM.
The subject of experiment [7] is SARS-CoV-2. Briefly: SARS-CoV-2-induced CPE in A549/ACE2 cells, inverted microscope. Type of experiment: cell-based. The conditions noted are these: 96 h.
For a further experiment, the target named is Human CatB (Homo sapiens, UniProt P07858). As to the kind of experiment: kinact/KI^app determination, recombinant human CatB. The experiment is classed as biochemical. The conditions noted are these: for kinact/KI: read-out: kinact/KI^app. In short, it runs like this:
as §1

The target of experiment [8] is T1, human CatL. Briefly: Single-concentration protease screen against human CatL. Type of experiment: biochemical. Particulars: for follow-up screen against CatL: 13 nM.
Experiment [9] relates to SARS-CoV-2. Type of experiment: cell-based.
A further experiment concerns the target Mouse CatL (mCatL) (Mus musculus, UniProt P06797). Briefly: kinact/KI^app determination, mouse CatL. The experiment is classed as biochemical. The conditions noted are these: for kinact/KI: read-out: kinact/KI^app. In short, it runs like this:
as §1

The subject of experiment [10] is SARS-CoV-2. As to the kind of experiment: microbe, parasite or virus in culture. The experiment is classed as cell-based.

Some results are limits rather than exact numbers.

VeroE6 lysates (CatL activity), sequence (Q9GKL8 114-333): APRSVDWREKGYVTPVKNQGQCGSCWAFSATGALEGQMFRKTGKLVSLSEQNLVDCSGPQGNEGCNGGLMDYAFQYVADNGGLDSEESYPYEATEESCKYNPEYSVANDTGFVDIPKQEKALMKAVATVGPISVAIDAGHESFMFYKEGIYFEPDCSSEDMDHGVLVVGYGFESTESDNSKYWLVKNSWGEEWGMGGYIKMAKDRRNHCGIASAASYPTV
T1 sequence (P07711 114-333): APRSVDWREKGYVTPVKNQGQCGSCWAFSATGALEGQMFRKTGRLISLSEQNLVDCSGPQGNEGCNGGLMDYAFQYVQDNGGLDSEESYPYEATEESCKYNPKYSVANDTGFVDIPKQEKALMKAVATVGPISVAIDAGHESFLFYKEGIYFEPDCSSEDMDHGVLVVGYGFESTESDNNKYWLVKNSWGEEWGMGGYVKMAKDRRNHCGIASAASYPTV
Mouse CatL (mCatL), sequence (P06797 114-334): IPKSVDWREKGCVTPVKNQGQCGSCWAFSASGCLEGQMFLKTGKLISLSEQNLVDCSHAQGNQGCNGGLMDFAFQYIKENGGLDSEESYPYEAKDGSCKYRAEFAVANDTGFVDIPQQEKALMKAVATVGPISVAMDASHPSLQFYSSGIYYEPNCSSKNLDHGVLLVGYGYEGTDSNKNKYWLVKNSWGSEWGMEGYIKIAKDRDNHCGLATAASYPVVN
Recombinant human furin, sequence (P09958 108-794): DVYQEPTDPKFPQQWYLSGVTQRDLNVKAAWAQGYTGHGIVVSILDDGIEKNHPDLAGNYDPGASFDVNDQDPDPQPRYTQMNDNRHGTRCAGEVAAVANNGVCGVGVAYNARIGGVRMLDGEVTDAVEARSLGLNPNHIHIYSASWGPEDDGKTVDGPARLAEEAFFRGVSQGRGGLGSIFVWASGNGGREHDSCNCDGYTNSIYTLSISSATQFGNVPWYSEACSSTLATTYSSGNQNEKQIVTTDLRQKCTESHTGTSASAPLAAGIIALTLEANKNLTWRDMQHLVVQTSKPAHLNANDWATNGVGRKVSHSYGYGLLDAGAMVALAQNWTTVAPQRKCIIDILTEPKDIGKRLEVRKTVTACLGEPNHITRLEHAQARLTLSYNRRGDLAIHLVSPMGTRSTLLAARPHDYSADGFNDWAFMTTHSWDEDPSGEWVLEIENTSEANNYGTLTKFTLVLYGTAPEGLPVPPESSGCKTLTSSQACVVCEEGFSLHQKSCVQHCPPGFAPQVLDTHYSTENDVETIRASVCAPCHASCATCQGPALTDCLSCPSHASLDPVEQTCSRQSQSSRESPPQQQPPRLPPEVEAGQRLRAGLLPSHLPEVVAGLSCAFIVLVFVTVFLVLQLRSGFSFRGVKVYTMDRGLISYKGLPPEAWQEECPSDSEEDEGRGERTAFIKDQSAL
Recombinant human TMPRSS2, sequence (O15393 whole entry): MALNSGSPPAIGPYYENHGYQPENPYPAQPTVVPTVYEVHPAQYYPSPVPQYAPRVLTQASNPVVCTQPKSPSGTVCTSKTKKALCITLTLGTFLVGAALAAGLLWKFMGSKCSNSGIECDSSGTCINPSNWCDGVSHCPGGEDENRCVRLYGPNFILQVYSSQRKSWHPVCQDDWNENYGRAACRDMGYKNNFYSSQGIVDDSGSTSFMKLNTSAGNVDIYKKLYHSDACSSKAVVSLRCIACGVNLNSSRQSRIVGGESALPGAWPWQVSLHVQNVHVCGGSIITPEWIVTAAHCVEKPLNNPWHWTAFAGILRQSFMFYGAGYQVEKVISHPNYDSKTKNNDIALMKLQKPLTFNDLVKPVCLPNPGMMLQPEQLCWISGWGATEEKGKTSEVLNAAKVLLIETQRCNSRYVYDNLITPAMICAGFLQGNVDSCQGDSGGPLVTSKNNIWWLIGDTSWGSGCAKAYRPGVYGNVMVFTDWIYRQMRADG

Regarding `CCCNC(=O)[C@H]1O[C@@H]1C(=O)N[C@H](C(=O)N1CCC[C@H]1C(=O)O)[C@@H](C)CC` [CA-074, reference compound], the “inhibition of Z-Phe-Arg-AMC cleaving activity in A549 cell extracts” value in experiment [1] is “most of the activity was also sensitive”. The “inhibition of Z-Phe-Arg-AMC cleaving activity in VeroE6 lysates” value in [2] is reported as “no inhibitory activity”.

In the case of `CC[C@H](C)[C@@H](C(=O)O[C@@H](CC(C)C)C(=O)N[C@@H](CC(C)C)C(=O)N[C@@H](C)/C=C/C(=O)N1C(=O)C=C(OC)[C@@H]1C)N(C)C` [compound 1, gallinamide A], the inactivation rate constant (kinact) at human CatL [3] came out at 0.00475 s⁻¹; at Human CatB, 0.000627 s⁻¹; on Mouse CatL (mCatL) it was 0.00569 s⁻¹. Also, the “selectivity for CatL over CatB (kinact/KI^app)” value at human CatL [3] amounted to 112 fold. Further, the kinact/KI at human CatL [3] was 598000 M⁻¹ s⁻¹; on Human CatB, 5350 M⁻¹ s⁻¹; on Mouse CatL (mCatL), 1.07e+06 M⁻¹ s⁻¹. Also, the “inhibition of TMPRSS2 activity” value in experiment [4] was “did not inhibit”. The “inhibition of PLpro” value on SARS-CoV-2 PLpro is “no inhibition”. The “inhibition of furin activity” value on Recombinant human furin is recorded as “did not inhibit”. Besides, in the experiment with SARS-CoV-2 [5], the “antiviral activity in HEK293-ACE2-TMPRSS2 cells” value is reported as “substantially reduced”. The “concentration completely neutralizing SARS-CoV-2 entry” value in the experiment on SARS-CoV-2 [6] is 32 nM. Moreover, the “inhibition of Mpro” value against SARS-CoV-2 Mpro is recorded as “no inhibition”. Also, in the experiment with SARS-CoV-2 [7], the “lowest concentration completely preventing virus-induced CPE” value is reported as 625 nM. Further, the “follow-up screen against CatL” value on human CatL [8] is given as “most potent inhibitors”. Moreover, at human CatL [8] (10 μM), the “CatL activity after incubation with compound” value is recorded as “completely inhibited”. The “inhibitory effect on infection by time of addition” value in the experiment on SARS-CoV-2 [9] is “maximum when 1 was added prior to or at the time of entry”. Also, the “inhibition of Z-Phe-Arg-AMC cleaving activity in A549 cell extracts” value in [1] is on record as “inhibited”. Besides, in experiment [2], the “inhibition of Z-Phe-Arg-AMC cleaving activity in VeroE6 lysates” value was “completely inhibited”.

For the molecule `CC[C@H](C)[C@@H](C(=O)O[C@@H](CC(C)C)C(=O)N[C@@H](CC(C)C)C(=O)N[C@@H](C)/C=C/C(=O)N1C(=O)C=C(OC)[C@@H]1CC(C)C)N(C)C` [compound 3], the “follow-up screen against CatL” value at human CatL [8] is recorded as “most potent inhibitors”.

Regarding `COC1=CC(=O)N(C(=O)/C=C/[C@H](C)NC(=O)[C@H](CC(C)C)NC(=O)[C@H](CC2CCCCC2)NC(=O)C2CCN(C)CC2)[C@H]1Cc1c[nH]c2ccccc12` [compound 17], at human CatL [3], the kinact came out at 0.00347 s⁻¹, the “selectivity for CatL over CatB (kinact/KI^app)” value was determined as 8 fold and the kinact/KI stood at 193000 M⁻¹ s⁻¹. In addition, in the experiment with SARS-CoV-2 [10] (Severe acute respiratory syndrome coronavirus 2, Vero C1008, 72 h, read-out: EC50 SARS-CoV-2, VeroE6 cells, 72 h, mean ± SD of 3–4 independent biological replicates), the concentration giving a half-maximal response (EC50) was greater than 5 µM. Also, at Human CatB, the kinact was 0.0209 s⁻¹ and the kinact/KI worked out at 24300 M⁻¹ s⁻¹. Moreover, at human CatL [8], the “follow-up screen against CatL” value is listed as “most potent inhibitors”. Besides, in [1], the “inactivation of CatL in A549 lysates” value is “complete inactivation”. For the same molecule, the “inactivation of CatL in VeroE6 lysates” value in experiment [2] was “complete inactivation”. In addition, at Mouse CatL (mCatL), the kinact is 0.00856 s⁻¹ and the kinact/KI amounted to 292000 M⁻¹ s⁻¹.

`COC1=CC(=O)N(C(=O)/C=C/[C@H](C)NC(=O)[C@H](CCc2ccccc2)NC(=O)[C@H](CC2CCCCC2)NC(=O)[C@H](C(C)C)N(C)C)[C@H]1Cc1c[nH]c2ccccc12` [compound 19]: the maximal inactivation rate constant (kinact) at human CatL [3] was determined as 0.00587 s⁻¹; at Human CatB it was 0.00335 s⁻¹; at Mouse CatL (mCatL), 0.00224 s⁻¹. For the same molecule, the kinact/KI stood at 189000 M⁻¹ s⁻¹ at human CatL [3], 9650 M⁻¹ s⁻¹ at Human CatB and 136000 M⁻¹ s⁻¹ at Mouse CatL (mCatL). Further, the “concentration completely neutralizing SARS-CoV-2 entry” value with SARS-CoV-2 [6] turned out to be 32 nM. Also, in the experiment on SARS-CoV-2 [7], the “lowest concentration completely preventing virus-induced CPE” value worked out at 310 nM. For the same molecule, the “follow-up screen against CatL” value on human CatL [8] is reported as “most potent inhibitors”.

On to `COC1=CC(=O)N(C(=O)/C=C/[C@H](C)NC(=O)[C@H](CC(C)C)NC(=O)[C@H](CC(C)C)NC(=O)C2CCN(C)CC2)[C@H]1Cc1c[nH]c2ccccc12` [compound 20], for which the kinact on human CatL [3] was 0.00834 s⁻¹; on Human CatB, 0.017 s⁻¹; at Mouse CatL (mCatL) it was 0.00319 s⁻¹. Besides, the kinact/KI on human CatL [3] turned out to be 290000 M⁻¹ s⁻¹; on Human CatB, 19900 M⁻¹ s⁻¹; on Mouse CatL (mCatL) it was 806000 M⁻¹ s⁻¹. For the same molecule, at human CatL [8], the “follow-up screen against CatL” value is listed as “most potent inhibitors”. In addition, in [1], the “inactivation of CatL in A549 lysates” value is “complete inactivation”. In experiment [2], the “inactivation of CatL in VeroE6 lysates” value is given as “complete inactivation”.

`COC1=CC(=O)N(C(=O)/C=C/[C@H](CCc2ccccc2)NC(=O)[C@H](CC(C)C)NC(=O)[C@H](CC(C)C)NC(=O)[C@H](C(C)C)N(C)C)[C@H]1Cc1c[nH]c2ccccc12` [compound 23]: the maximal inactivation rate constant (kinact) on human CatL [3] turned out to be 0.00985 s⁻¹; on Human CatB it was 0.00189 s⁻¹; on Mouse CatL (mCatL), 0.0096 s⁻¹. Besides, the “fold more potent than parent natural product 1, based on kinact/KI^app” value on human CatL [3] (human CatL) is 1.4 fold. Further, the kinact/KI on human CatL [3] was 835000 M⁻¹ s⁻¹; on Human CatB it was 7940 M⁻¹ s⁻¹; at Mouse CatL (mCatL), 2.31e+06 M⁻¹ s⁻¹. Further, the “lowest concentration completely preventing virus-induced CPE” value in the experiment with SARS-CoV-2 [7] is reported as 310 nM. Moreover, the “follow-up screen against CatL” value at human CatL [8] is reported as “most potent inhibitors”.

`CS(=O)(=O)O.CS(=O)(=O)O.N=C(N)Nc1ccc(C(=O)Oc2ccc3cc(C(=N)N)ccc3c2)cc1` [nafamostat mesylate, reference compound]: the “antiviral activity on VeroE6 cells” value with SARS-CoV-2 [10] is listed as “not effective”; in the experiment on SARS-CoV-2 [10] (listed as Nafamostat mesylate) it was “did not exhibit notable antiviral activity”. In addition, the “antiviral activity in HEK293-ACE2-TMPRSS2 cells” value with SARS-CoV-2 [5] is “potent antiviral activity”. Further, the “concentration of neutralization of infection” value in the experiment with SARS-CoV-2 [6] was determined as 4 µM.

Values taken from article PMC8577376 (Journal of Medicinal Chemistry, 2021).
